Activity calls are given as the source filed them. The calls are words filed in the database; no cut-off is given here.
Columns and labels:
B16-F10 [1] = test: Anti-invasive activity against mouse B16F10 cells at 0.25 uM after 24 hrs by matrigel invasion assay; assay type: functional, cell-based
How it was run: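 Cells seeded in the upper chamber of a transwell with a Matrigel-precoated filter, incubated with compound (0.25 μM) for 24 h. Invaded cells imaged and counted against an untreated control. Mean ± sd, n = 3, two-way ANOVA.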

A-375 [2] = test: Antimigratory activity against human A375 cells at 0.25 uM after 24 hrs by transwell migration assay; assay type: functional, cell-based
How it was run: (§1)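 Cells seeded in the upper chamber of a transwell and incubated with compound (0.25 μM) for 24 h. Cells migrated to the lower chamber were imaged and counted against an untreated control. Mean ± sd, n = 3, two-way ANOVA.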

B16-F10 [3] = test: Induction of apoptosis in mouse B16F10 cells after 48 hrs by Annexin V-FITC/propidium iodide staining based flow cytometry; assay type: functional, cell-based
A-375 [4] = test: Antiproliferative activity against human A375 cells after 48 hrs by MTT assay; assay type: functional, cell-based; conditions: A-375, 48 h
B16-F10 [5] = test: Induction of apoptosis in mouse B16F10 cells assessed as upregulation of activated caspase-3 protein expression at 0.5 to 4 uM after 48 hrs by Western blot analysis; assay type: functional, cell-based
How it was run: (§2)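 Cells treated with compound at different concentrations (0.5-4 μM) for 48 h. Lysates probed by Western blot for cleaved PARP, active caspase-3, Bax and p53.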

A-375 [6] = test: Inhibition of colony formation in human A375 cells at 0.125 to 0.25 uM after 7 days by crystal violet staining based assay; assay type: functional, cell-based
How it was run: (§3)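 Clonogenic long-term growth assay: A375 or B16F10 cells grown under continuous compound exposure for 7 days, then colonies quantified; mean ± sd, n = 3, two-way ANOVA.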

A-375 [7] = test: Downregulation of beta-catenin protein expression in human A375 cells after 48 hrs by Western blot analysis; assay type: functional, cell-based
How it was run: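 Cells treated with compound at different concentrations for 48 h. Western blot for STAT3, p-STAT3, β-catenin and c-Myc.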

B16-F10 [8] = test: Induction of apoptosis in mouse B16F10 cells assessed as late apoptotic cells at 2 uM after 48 hrs by Annexin V-FITC/propidium iodide staining based flow cytometry (reference value: 0.303%); assay type: functional
A-375 [9] = test: Induction of apoptosis in human A375 cells assessed as upregulation of activated caspase-3 protein expression at 0.5 to 4 uM after 48 hrs by Western blot analysis; assay type: functional, cell-based; how it was run: as §2
A-375 [10] = test: Induction of apoptosis in human A375 cells assessed as late apoptotic cells at 1 uM after 48 hrs by Annexin V-FITC/propidium iodide staining based flow cytometry (reference value: 2.7%); assay type: functional
A-375 [11] = test: Induction of apoptosis in human A375 cells assessed as necrotic cells at 1 uM after 48 hrs by Annexin V-FITC/propidium iodide staining based flow cytometry (reference value: 2.39%); assay type: functional
B16-F10 [12] = test: Induction of apoptosis in mouse B16F10 cells assessed as early apoptotic cells at 2 uM after 48 hrs by Annexin V-FITC/propidium iodide staining based flow cytometry (reference value: 0.022%); assay type: functional
Homo sapiens [13] = organism: Homo sapiens; test: Inhibition of Wnt/beta-catenin signaling pathway (unknown origin) expressed in human 293T cells assessed as inhibition of TCF/LEF activity up to 100 uM after 48 hrs by luciferase reporter gene assay; assay type: cell-based
How it was run: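 293T cells transfected with a TCF/LEF reporter plasmid were treated with compound at different concentrations for 48 h. Luciferase activity was measured and normalized to Renilla luciferase activity.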

Homo sapiens [14] = organism: Homo sapiens; test: Inhibition of Wnt/beta-catenin signaling pathway in human A375 cells assessed as reduction in STAT3 phosphorylation after 48 hrs by Western blot analysis; assay type: cell-based
How it was run: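 A375 cells exposed to compound at several concentrations for 48 h; lysates immunoblotted for STAT3, p-STAT3, β-catenin and c-Myc.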

B16-F10 [15] = test: Inhibition of CD133+ sub-population of mouse B16F10 cells assessed as CD133+ cells at 0.25 after 48 hrs by flow cytometry (reference value: 7.23%); assay type: functional; set-up: scale not given: the % may be the effect or the level left
A-375 [16] = test: Inhibition of ALDH+ subpopulation of human A375 cells assessed as ALDH+ cells at 0.25 after 48 hrs by flow cytometry (reference value: 25.7%); assay type: functional; set-up: scale not given: the % may be the effect or the level left
B16-F10 [17] = test: Antitumor activity against mouse B16F10 cells implanted in C57BL/6J mouse assessed as tumor growth inhibition at 15 mg/kg/day, ip measured after 24 days; assay type: functional, organism-based
How it was run: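 C57BL/6J mice injected subcutaneously with B16F10 cells and treated with vehicle or compound. Tumor volume and body weight followed, and tumors dissected and weighed on day 24. Mean ± sd, n = 5, two-way ANOVA.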

A-375 [18] = test: Induction of apoptosis in human A375 cells assessed as late apoptotic cells at 2 uM after 48 hrs by Annexin V-FITC/propidium iodide staining based flow cytometry (reference value: 2.7%); assay type: functional
B16-F10 [19] = test: Induction of apoptosis in mouse B16F10 cells assessed as necrotic cells at 2 uM after 48 hrs by Annexin V-FITC/propidium iodide staining based flow cytometry (reference value: 1.86%); assay type: functional
A-375 [20] = test: Inhibition of CD133+ sub-population of human A375 cells assessed as CD133+ cells at 0.5 after 48 hrs by flow cytometry (reference value: 4.54%); assay type: functional; set-up: scale not given: the % may be the effect or the level left
A-375 [21] = test: Inhibition of CD133+ sub-population of human A375 cells assessed as CD133+ cells at 0.25 after 48 hrs by flow cytometry (reference value: 4.54%); assay type: functional; set-up: scale not given: the % may be the effect or the level left
B16-F10 [22] = test: Inhibition of colony formation in mouse B16F10 cells at 0.125 to 0.25 uM after 7 days by crystal violet staining based assay; assay type: functional, cell-based; how it was run: as §3
B16-F10 [23] = test: Induction of apoptosis in mouse B16F10 cells assessed as late apoptotic cells at 1 uM after 48 hrs by Annexin V-FITC/propidium iodide staining based flow cytometry (reference value: 0.303%); assay type: functional
A-375 [24] = test: Inhibition of ALDH+ subpopulation of human A375 cells assessed as ALDH+ cells at 0.5 after 48 hrs by flow cytometry (reference value: 25.7%); assay type: functional; set-up: scale not given: the % may be the effect or the level left
B16-F10 [25] = test: Antimigratory activity against mouse B16F10 cells at 0.25 uM after 24 hrs by transwell migration assay; assay type: functional, cell-based; how it was run: as §1
B16-F10 [26] = test: Induction of apoptosis in mouse B16F10 cells assessed as live cells at 1 uM after 48 hrs by Annexin V-FITC/propidium iodide staining based flow cytometry (reference value: 97.6%); assay type: functional
A-375 [27] = test: Inhibition of tumor sphere formation ability of human A375 cells at 0.25 to 0.5 uM pretreated for 48 hrs followed by cell culture for 7 days; assay type: functional, cell-based
How it was run: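 A375 or B16F10 cells pretreated with or without compound for 48 h, collected and replated on ultra-low attachment surfaces; after 7 days of culture, sphere number and size scored; mean ± sd, n = 3, two-way ANOVA.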

A549 = test: Antiproliferative activity against human A549 cells after 48 hrs by MTT assay; assay type: functional, cell-based; conditions: A549, 48 h
A-375 [28] = test: Induction of apoptosis in human A375 cells assessed as early apoptotic cells at 1 uM after 48 hrs by Annexin V-FITC/propidium iodide staining based flow cytometry (reference value: 1.13%); assay type: functional
A-375 [29] = test: Induction of apoptosis in human A375 cells assessed as necrotic cells at 2 uM after 48 hrs by Annexin V-FITC/propidium iodide staining based flow cytometry (reference value: 2.39%); assay type: functional
B16-F10 [30] = test: Induction of apoptosis in mouse B16F10 cells assessed as necrotic cells at 1 uM after 48 hrs by Annexin V-FITC/propidium iodide staining based flow cytometry (reference value: 1.86%); assay type: functional

IC50 (A-375 [4]): 801 nM | IC50 (A549): 4660 nM
SMILES: CC[C@H](C)[C@H](NC(=O)OCc1ccccc1)C(=O)N[C@@H](CC(C)C)C(=O)N[C@@H](CC(C)C)C(=O)N[C@@H](C)/C=C/C(=O)N1C(=O)C=C(OC)[C@@H]1C(C)C
Activity (B16-F10 [1]): Active | Activity (A-375 [2]): Active | Activity (B16-F10 [3]): Dose-dependent effect | Activity (B16-F10 [5]): Active | inhibition (A-375 [6]): Active | Activity (A-375 [7]): Dose-dependent effect | Activity (B16-F10 [8]): 32.9% | Activity (A-375 [9]): Active | Activity (A-375 [10]): 4.48% | Activity (A-375 [11]): 4.16% | Activity (B16-F10 [12]): 31.8% | inhibition (Homo sapiens [13]): Active | inhibition (Homo sapiens [14]): Dose-dependent effect | Activity (B16-F10 [15]): 2.31% | Activity (A-375 [16]): 13.3% | TGI (B16-F10 [17]): Active | Activity (A-375 [18]): 8.11% | Activity (B16-F10 [19]): 3.92% | Activity (A-375 [20]): 0.867% | Activity (A-375 [21]): 1.25% | inhibition (B16-F10 [22]): Active | Activity (B16-F10 [23]): 4.05% | Activity (A-375 [24]): 8.81% | Activity (B16-F10 [25]): Active | Activity (B16-F10 [26]): 85% | inhibition (A-375 [27]): Active | Activity (A-375 [28]): 3.49% | Activity (A-375 [29]): 2.87% | Activity (B16-F10 [30]): 1.37%

Reference: ChEMBL document CHEMBL4270546, “A novel Anti-Cancer Stem Cells compound optimized from the natural symplostatin 4 scaffold inhibits Wnt/β-catenin signaling pathway” (Eur J Med Chem, 2018)
